Sampled rows, rich in hits. Any-hit rate of the full collection: about 0.74%.
DDE Tn6 FP inh = disrupts Tn6 cyclic peptide binding to fibrin D-Dimer-E complex; actives 0.21% (n = 370,000); Fibrin DD(E) TRITC-Tn6 fluorescence polarization displacement; inhibition, % at 8.3 µM; P02675;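 active = inhibition above a per-campaign cutoff: mean of compounds within control limits plus 3 SD, cut at about 15% in these data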
DDE Tn7 FP inh = DD(E)-Tn7 binding inhibition, primary FP screen | P02675 | FP displacement of FITC-Tn7 peptide from fibrin DD(E); 0% = median of compound wells per plate | inhibition, % at 8.3 µM | actives 0.13% (n = 370,000) | AID 720508;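 active = inhibition above the mean of compounds falling within the control limits plus 3 SD of them, cut at about 14% in these data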
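system = human fibrin DD(E) protein | quantity = DD(E) 2 µM final | medium = Tris/NaCl/CaCl2 buffer, pH 7.8 | also added = labelled Tn7 tracer, 0.1 µM | compound dosing = single point at 8.3 µM | timing = compound with protein 10 min, then 3 h after probe, room temperature | signal = FP measurement | benchmarks = Aha-Tn7 high control | repeats = one replicate per compound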
ASAP1 inh = ASAP1 ArfGAP inhibition | actives 0.19% (n = 360,000) | inhibition, % at 16.5 µM | ASAP1-stimulated ARF1 GTP hydrolysis, GDP FP detection | Q9ULH1; in the data active = inhibition above about 25%
Target sequence (Q9ULH1 325-724 limits assumed): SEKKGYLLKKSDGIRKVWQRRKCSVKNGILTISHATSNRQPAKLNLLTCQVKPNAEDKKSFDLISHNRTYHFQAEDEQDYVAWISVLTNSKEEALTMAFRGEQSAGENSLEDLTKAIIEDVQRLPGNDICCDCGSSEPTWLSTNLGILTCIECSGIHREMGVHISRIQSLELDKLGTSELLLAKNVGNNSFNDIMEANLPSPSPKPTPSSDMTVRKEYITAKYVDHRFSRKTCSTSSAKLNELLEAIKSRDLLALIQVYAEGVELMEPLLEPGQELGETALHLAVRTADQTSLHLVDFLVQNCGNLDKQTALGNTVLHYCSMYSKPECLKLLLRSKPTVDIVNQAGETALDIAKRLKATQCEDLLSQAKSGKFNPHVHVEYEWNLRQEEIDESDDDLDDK
ARFGAP1 inh = inhibitors of rat ARFGAP1; inhibition, % at 16.5 µM; actives 0.26% (n = 360,000); Arfgap1-stimulated ARF1 GTP hydrolysis, GDP FP detection; Q62848;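 active = inhibition above a per-plate limit, mean inhibition of low control wells plus 3 SD, cut at about 25% in these data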
Target sequence (Q62848 1-136 limits assumed): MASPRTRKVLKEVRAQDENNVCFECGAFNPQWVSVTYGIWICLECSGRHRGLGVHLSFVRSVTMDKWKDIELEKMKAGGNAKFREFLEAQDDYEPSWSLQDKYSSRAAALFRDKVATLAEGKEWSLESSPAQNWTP
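Assay system: purified rat His6-Arfgap1 residues 1-136 (GAP domain); Reagent: human Δ17 ARF1 bound to GTP; Dosing: 16.5 µM single point, 1.26% DMSO; Times: GTP hydrolysis reaction 2 h at 25 °C; Signal: FP, GDP Alexa 633 tracer displaced from anti-GDP antibody, 620/688 nm; Measure: % inhibition from polarization.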
ASAP1 inh confirm = confirmation of human ASAP1 inhibitors | inhibition, % at 16.5 µM | actives 37% (n = 620) | AID 624431 | ASAP1-stimulated Arf1 GTPase, GDP fluorescence polarization | shares compounds with ASAP1 inh;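 active = mean inhibition over triplicates exceeds the hit threshold derived for the earlier primary screening run, cut at about 25% in these data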
A number is an active result; . = inactive; / = not tested or not shown.

SMILES	DDE Tn6 FP inh	DDE Tn7 FP inh	ASAP1 inh	ARFGAP1 inh	ASAP1 inh confirm
C[C@H](O)[C@@H]1C(=O)N2CCc3c([nH]c4c(-c5ccc6c(c5)OCO6)cccc34)[C@@H]2C[C@@H]1N(C)C(=O)Nc1ccccc1	.	.	29	.	.
O=C(C(=O)N1CCC(CNS(=O)(=O)c2ccccc2OC(F)(F)F)CC1)c1cc2ccccc2o1	.	.	.	.	/
CC1CCN(C(=O)COC(=O)c2cc3ccccc3cc2O)CC1	.	.	26	.	.
CC(=O)N(C)c1ccc(NC(=O)Nc2ccc(C)c(C)c2)cc1	.	.	27	.	.
CCC(=O)OC1(C)C(=O)C=C2C=C(CCCC(=O)OC)OC=C2C1=O (centres undefined)	.	.	.	.	/
O=C(O)C1[C@H]2C(=O)N(Cc3cccs3)C[C@]23C=C[C@H]1O3 (some centres undefined)	.	.	25	.	.
O=C(Nc1c(F)c(F)c(F)c(F)c1F)OC[C@@H]1CSCCS(=O)(=O)N1	.	.	.	.	/
C/C(Cl)=C/Cn1c(NCCCn2ccnc2)nc2c1c(=O)[nH]c(=O)n2C	.	.	.	.	/
COc1cccc(CNS(=O)(=O)c2cc(Br)ccc2Br)c1OC	.	.	.	.	/
O=C(Nc1sc2c(c1C(=O)O)CCCCC2)c1ccco1	.	.	.	.	/
Cc1ccccc1NC(=O)Cc1nc(COC(=O)c2cc(Br)ccc2O)cs1	.	.	.	.	/
COc1ccc(-n2nc(C(=O)NCC(=O)Nc3ccccn3)c3ccccc3c2=O)cc1Cl	.	.	51	.	61
COc1ccccc1Oc1cc(F)nc(N)n1	.	.	26	.	.
COc1ccc(CN2C[C@H](COCc3ccccc3)Oc3cccc(N4CCCC4)c3S2(=O)=O)cc1	.	.	.	.	/
Cc1c(C(=O)Oc2ccc(-c3cnc4ccccc4n3)cc2)cccc1[N+](=O)[O-]	.	.	25	.	.
Cc1ccc(SCC(=O)NC2CC2)cc1	.	.	27	.	.
Cc1cccc(OCc2nnc(SCC(=O)Nc3ccc(N4CCOCC4)cc3)o2)c1	.	.	32	.	.
CC(=O)Nc1ccc(N2C(=O)CSC2c2c(F)cccc2Cl)cc1 (centres undefined)	.	.	27	.	.
CNC(=O)C(=O)Nc1ccc2c(c1)N(S(=O)(=O)c1cccs1)CCC2	.	.	29	.	.
Oc1cccc(Nc2nc(-c3ccccc3)nc3ccccc23)c1	.	.	27	.	28
COc1ccc(NC(=O)c2ccc3c(=O)n(-c4ccc(OC)cc4OC)c(=S)[nH]c3c2)cc1	.	.	.	.	/
COc1cccc(NC(=O)CN(C)C(=O)c2ccc(N3CCCCC3)c([N+](=O)[O-])c2)c1	.	.	25	.	.
O=c1c(=Nc2ccccc2O)c(=O)c2ccccc12	.	.	28	.	.
CN(C)c1cccc2c(S(=O)(=O)NCC3CCN(C(=O)C(=O)c4cc5ccccc5o4)CC3)cccc12	.	.	.	.	/
CCNC(=O)/C(C#N)=C/c1c(N2CC(C)OC(C)C2)nc2ccccn2c1=O (centres undefined)	.	.	49	.	.
SMILES	DDE Tn6 FP inh	DDE Tn7 FP inh	ASAP1 inh	ARFGAP1 inh	ASAP1 inh confirm
NC1=NC(=O)/C(=C\c2ccc(O)c([N+](=O)[O-])c2)S1	.	.	.	.	/
COCCNc1nc(NCCCN2CCCC2=O)c2sc(-c3ccccc3)cc2n1	.	.	.	.	/
COC(=O)C1=C(C)N(C)C(=NCc2ccc(OC)cc2)NC1c1ccc(Cl)cc1 (centres undefined)	.	.	.	.	/
O=c1cc(Nc2cccc(Br)c2)[nH]c(=O)[nH]1	.	.	.	.	/
COc1ccccc1Nc1nnc(C)c(=O)[nH]1	.	.	.	.	/
Cc1oc2c(c(C)nn2-c2ccccc2)c(=O)c1Cl	.	.	.	.	/
CSc1cccc(NC(=O)C(=O)NCc2ccccc2)c1	.	.	.	.	/
O=C(Nc1ccc(OC(F)(F)F)cc1)N1CCN(c2ccnc3cc(Cl)ccc23)CC1	.	.	25	.	.
CC1=CC2=NC(=O)/C(=C\c3ccc(-c4ccc(Cl)cc4)o3)C(=N)N2O1	.	.	30	.	87
C#CCNC(=O)C[C@H]1C[C@@]2(C(=O)OC)C(=C[C@H](C(C)(C)C)O[C@@H]2C)N(CCc2ccc(OC)c(OC)c2)C1=O	.	.	.	.	/
COc1ccc(-c2nn3c(-c4ccco4)nnc3s2)cc1OC	.	.	.	.	/
CC(=O)Oc1ccc2ccccc2c1C(NC(=O)Cc1ccccc1)c1ccc(Cl)cc1 (centres undefined)	.	.	140	.	.
O=c1[nH]c(Nc2ccccc2)cc2cc(Br)ccc12	.	.	36	.	.
O=C(C(=O)N1CCC(CNS(=O)(=O)c2cccc3ccccc23)CC1)c1cccs1	.	.	.	.	/
O=Nc1c(O)c2ccccc2c2ccccc12	.	.	.	.	/
COCCN1Cc2cc(C(=O)OC)c3c(c2C1=O)c1ccccc1n3S(=O)(=O)c1ccc(C)cc1	.	.	.	.	/
COC(=O)c1cccc(Nc2nc(-c3ccncc3)nc3ccccc23)c1	.	.	28	.	57
CC(C)(C)C(=O)COC(=O)c1cc2ccccc2cc1O	.	.	.	.	/
CCOc1ccc(NS(=O)(=O)c2ccc(N)cc2)cc1	.	.	.	.	/
Cc1cc(C)c2nc(N3C(=O)C(O)=C(C(=O)c4ccco4)C3c3ccc(O)cc3)sc2c1 (centres undefined)	.	.	.	.	/
COc1ccc(C(=O)Nc2ccc3c(c2)C(=O)c2ccccc2C3=O)cc1OC	.	.	27	.	40
O=C(Nc1nc(-c2ccccc2)cs1)c1ccc2c(c1)S(=O)(=O)c1ccccc1C2=O	.	.	.	.	/
COc1ccc(NC(=O)c2cc3ccccc3cc2OC)cc1OC	.	.	.	.	/
C[C@@H]1CC2=C(C(=O)OC(C)(C)O2)[C@H](c2ccc(Cl)cc2)O1	.	.	26	.	.
OC[C@@H]1CN(Cc2ccc(-c3ccccc3)cc2)C[C@H](n2cnc3c(Nc4ccccc4)ncnc32)O1	.	.	26	.	.
SMILES	DDE Tn6 FP inh	DDE Tn7 FP inh	ASAP1 inh	ARFGAP1 inh	ASAP1 inh confirm
Cc1ccc(S(=O)(=O)c2c(N)n(CCC(C)C)c3nc4ccccc4nc23)cc1	.	.	25	.	.
CC(=O)Nc1cccc(Nc2nc(-c3ccccc3)nc3ccccc23)c1	.	.	.	.	/
Oc1oc(-c2ccccc2Br)nc1C=Nc1ccc(Br)cn1	.	.	51	.	110
CN1CCCCC(NC(=O)c2ccccc2)C1=O (centres undefined)	.	.	.	.	/
CC(=O)c1ccc(CCCCc2ccc(C(C)=O)cc2)cc1	.	.	25	.	.
N#Cc1c(-c2cccc(Br)c2)cc(-c2cccnc2)nc1N	.	.	28	.	.
